Assay results reported in ChEMBL document CHEMBL4622834, “Synthesis and antiproliferative activity of sulfonamide-based peptidomimetic calpain inhibitors” (Bioorg Med Chem, 2020).
pKi: −log10 of the molar value. Calls of active or inactive are those of the source. The rule behind the calls is not given here. Where a SMILES comes first, the peptide text is derived from it. The star is where a group is joined. Cbz = O=C(OCc1ccccc1)*

Legend:
B16-F1 = assay: Antiproliferative activity against mouse B16-F1 cells assessed as inhibition of cell growth after 48 hrs by sulforhodamine B colorimetric assay; type: functional; conditions: B16-F1, 48 h
In short: (§1)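 Melanoma cells in DMEM with 5% FBS, 1% penicillin/streptomycin, 0.05% insulin; 5000 cells/well in U-bottom wells. After 12 h medium changed and compound added at 8 concentrations for 48 h; Taxol positive control, cells plus medium as negative control. Fixed with 10% TCA, stained with 0.4% SRB in 1% acetic acid 30 min RT, dye released with 10 mM Tris base, A490. Triplicate, ±SEM.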

[1] = molecular target: T1, Calpain-1 catalytic subunit (Sus scrofa, UniProt P35750); assay: Inhibition of mu-calpain in porcine erythrocyte using Suc-Leu-Tyr-AMC as substrate by microtiter plate assay based Dixon plot analysis
T1 sequence (P35750 whole entry): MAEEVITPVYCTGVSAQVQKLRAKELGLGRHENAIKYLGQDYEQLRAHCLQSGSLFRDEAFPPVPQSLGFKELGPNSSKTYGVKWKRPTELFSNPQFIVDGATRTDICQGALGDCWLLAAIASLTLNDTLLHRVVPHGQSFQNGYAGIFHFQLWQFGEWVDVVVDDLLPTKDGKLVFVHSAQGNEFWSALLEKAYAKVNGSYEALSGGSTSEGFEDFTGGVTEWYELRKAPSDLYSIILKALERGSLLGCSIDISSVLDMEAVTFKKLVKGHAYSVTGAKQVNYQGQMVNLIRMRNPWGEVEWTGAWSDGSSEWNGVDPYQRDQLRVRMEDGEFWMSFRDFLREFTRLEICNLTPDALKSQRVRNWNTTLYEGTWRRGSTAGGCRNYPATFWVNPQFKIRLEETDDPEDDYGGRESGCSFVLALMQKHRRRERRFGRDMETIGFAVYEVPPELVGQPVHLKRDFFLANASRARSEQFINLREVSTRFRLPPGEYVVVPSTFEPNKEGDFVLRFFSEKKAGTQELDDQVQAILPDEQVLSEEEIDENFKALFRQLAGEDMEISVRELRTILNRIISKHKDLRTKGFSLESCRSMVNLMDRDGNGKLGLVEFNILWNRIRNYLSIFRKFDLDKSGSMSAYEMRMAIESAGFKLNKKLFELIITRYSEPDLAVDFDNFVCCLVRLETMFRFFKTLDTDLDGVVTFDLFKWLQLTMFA
In short: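 Porcine erythrocyte µ-calpain (1 µg) in 50 mM Tris-HCl pH 7.4, 50 mM NaCl, 10 mM DTT, 1 mM EDTA, 1 mM EGTA, 5 mM CaCl2, with 0.2 mM or 1.0 mM Suc-Leu-Tyr-AMC and varying inhibitor in DMSO (2% total). Ki from Dixon plots of initial velocity (1/v vs inhibitor concentration), r above 0.95; no correction for slow binding or autolysis; mean of triplicates.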

A-375 = assay: Antiproliferative activity against human A375 cells assessed as inhibition of cell growth after 48 hrs by sulforhodamine B colorimetric assay; type: functional; conditions: A-375, 48 h; in short: as §1
PC-3 = assay: Antiproliferative activity against human PC3 cells assessed as inhibition of cell growth after 72 hrs by MTT assay; type: functional; conditions: PC-3, 72 h
In short: (§2)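 Cells seeded at 2,000–15,000/well, exposed to drug for 72 h at 37 °C, 5% CO2; untreated wells as negative control. MTT (5 mg/mL) added for the final 2–4 h; plates spun, formazan dissolved in DMSO, A595. Percent survival vs concentration fitted by nonlinear regression for IC50. Triplicate. PC3 grown in RPMI-1640, DU145 in EMEM, each with 10% FBS; DU145 tested at 1 and 2 µM.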

DU-145 [2] = assay: Antiinvasive activity against human DU145 cells assessed as inhibition of cell invasion after 48 hrs by matrigel cell invasion assay; type: functional, cell-based
In short: (§3)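 DU-145 cells (20,000) seeded in serum-free medium with 1% BSA in upper chamber, 37 °C for 24 h; lower chamber 10% FBS as chemoattractant. Upper medium then replaced with serum-free medium with or without compound at 1.0, 1.5 or 2.0 µM. After 48 h, non-invading cells swabbed off; invading cells fixed, stained, counted. Triplicate; expressed as percentage of untreated cells.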

DU-145 [3] = assay: Antiproliferative activity against human DU145 cells assessed as inhibition of cell growth at 1 to 2 uM after 72 hrs by MTT assay; type: functional, cell-based; in short: as §2
DU-145 [4] = assay: Antiinvasive activity against human DU145 cells assessed as inhibition of cell invasion at 2 uM after 48 hrs by matrigel cell invasion assay; type: functional; conditions: DU-145, 48 h; in short: as §3

Compound	GI50 (B16-F1)	pKi [1]	GI50 (A-375)	GI50 (PC-3)	inhibition (DU-145 [2])	Activity (DU-145 [3])	inhibition at 2 µM (DU-145 [4])
CC(C)C[C@@H](C=O)NC(=O)[C@@H](NS(=O)(=O)c1ccc(/N=N/c2ccccc2)cc1)C(C)C	13.7 µM	7.74	12.9 µM	27.3 µM	–	–	–
CC(C)C[C@H](NC(=O)[C@@H](NS(=O)(=O)c1ccc(/C=C/c2ccccc2)cc1)C(C)C)C(=O)C(N)=O	17.2 µM	8.05	16 µM	6.02 µM	–	–	–
CC(C)[C@H](NC(=O)OCc1ccccc1)C(=O)N[C@H](C=O)Cc1ccccc1 (Cbz-Val-Phe-aldehyde)	–	8.00	–	–	–	–	–
CC(C)C[C@H](NC(=O)[C@@H](NS(=O)(=O)c1ccc(/N=N/c2ccccc2)cc1)C(C)C)C(=O)C(N)=O	18.7 µM	7.80	22.2 µM	24.1 µM	Dose-dependent effect	inactive	80%

Now from value to molecule, other results behind:

GI50 (B16-F1)	pKi [1]	GI50 (A-375)	GI50 (PC-3)	Compound	inhibition (DU-145 [2])	Activity (DU-145 [3])	inhibition at 2 µM (DU-145 [4])
10.3 µM	7.85	9.4 µM	23 µM	CC(C)C[C@@H](C=O)NC(=O)[C@@H](NS(=O)(=O)c1ccc(/C=C/c2ccccc2)cc1)C(C)C	–	–	–
0.02 µM	–	0.01 µM	0.03 µM	CC(=O)O[C@H]1C(=O)[C@@]2(C)[C@H]([C@H](OC(=O)c3ccccc3)[C@]3(O)C[C@H](OC(=O)[C@H](O)[C@@H](NC(=O)c4ccccc4)c4ccccc4)C(C)=C1C3(C)C)[C@]1(OC(C)=O)CO[C@@H]1C[C@@H]2O [PACLITAXEL]	–	–	–
13.6 µM	6.56	4.1 µM	5.6 µM	CC(C)C[C@@H](C=O)NC(=O)[C@@H]1CCCN1S(=O)(=O)c1ccc(/N=N/c2ccccc2)cc1	–	–	–
